According to paper PMC5014782 (Diabetes Therapy, 2016):
Entries after “also recorded” stand apart in the source; their conditions may differ. Where two headings read alike, the source gives them in different places. Marks after values point to notes of the source that are not given here.

What was measured:
[1] = system: patients with type 2 diabetes mellitus; assay: Exposure–response analysis for safety/tolerability; format: in vivo, human; details: empagliflozin therapy compared with placebo-treated patients; OR (95% CI)
Outline: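 Logistic regression (R glm, binomial, logit link) of dichotomous patient-level adverse-event endpoints, each counted as any event during study. Endpoints: confirmed hypoglycemia (plasma glucose <3.9 mM and/or assistance required), and UTI, genital infection and volume depletion defined by 73, 89 and 8 preferred terms. Covariates enter additively with steady-state AUC relative to reference. Odds ratios computed for empagliflozin treatment.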

[2] = Japanese patients with T2DM and renal impairment; subjects with renal impairment; cited from earlier work
[3] = system: patients with type 2 diabetes mellitus; format: in vivo, human; details: 24 weeks, median (2.5th, 97.5th percentile)
[4] = system: patients with type 2 diabetes mellitus; assay: Exposure–response analysis for efficacy; format: in vivo, human; details: for Target of the maximal response for FPG and HbA1c obtained: after 24 weeks
Outline: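 NONMEM population PK/PD turnover model fitted to 25,361 FPG and 22,012 HbA1c values from 4065 patients, placebo arms included, in three Phase II and four Phase III trials of ≥12 weeks. AUCss drives FPG elimination through a non-linear Emax term, and FPG changes drive HbA1c production. Steady-state baseline assumed. Covariates on Gmax include eGFR and baseline FPG. Precision checked by bootstrap.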

[5] = Population pharmacokinetic analysis; format: in vivo, human
Outline: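 NONMEM 7.2 two-compartment model with lagged first-order absorption (lag fixed at 0.5 h) and first-order elimination. Fitted to 12,503 plasma concentrations from 2761 patients given oral doses of 1–100 mg once daily in ten Phase I–III studies; placebo excluded and first-hour samples dropped. eGFR by the MDRD formula, with a reference patient at eGFR 100 mL/min/1.73 m2. Bootstrap precision check.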

[6] = system: patients with type 2 diabetes mellitus; details: cited from earlier work; for Placebo-corrected reduction in HbA1c / Reduction in FPG: Phase III
[7] = eGFR 15 mL/min/1.73 m^2 vs reference patient with eGFR 100 mL/min/1.73 m^2

Increase in typical AUCss [5, 7]: 88.1% | Reduction in CL/F [5, 7]: 46.8% | Increase in typical AUCss ([5]; eGFR 30 mL/min/1.73 m^2 vs reference patient with eGFR 100 mL/min/1.73 m^2): 49.2% | Increase in typical AUCss ([5]; eGFR 60 mL/min/1.73 m^2 vs reference patient with eGFR 100 mL/min/1.73 m^2): 18.5% | Increase in mean AUCss ([5]; eGFR ≥60 mL/min/1.73 m^2 vs reference eGFR 100 mL/min/1.73 m^2): ≤ 20% | Vd/F ([5]; human, plasma, oral): 3.14 L | first-order ka ([5]; typical value given the reference covariates): 0.196 L/h
SMILES: OC[C@H]1O[C@@H](c2ccc(Cl)c(Cc3ccc(O[C@H]4CCOC4)cc3)c2)[C@H](O)[C@@H](O)[C@@H]1O [empagliflozin]
OR for UTI [1]: 0.941 (0.687, 1.29) | OR for genital infection [1]: 5.08 (2.77, 9.34) | OR for hypoglycemia [1]: 1.11 (0.811, 1.52) | OR for volume depletion [1]: 1.44 (0.517, 4.01) | Increase in exposure for patients with renal impairment [2]: less than twofold | Median change from baseline in glycated hemoglobin, Observed ([3]; 10 mg, eGFR 30–60 mL/min/1.73 m^2 (study 10), five patients): −0.90 (−1.81, 0.12)^a | Median change from baseline in glycated hemoglobin, Observed ([3]; 10 mg, eGFR 45–60 mL/min/1.73 m^2 (study 10), five patients): −0.90 (−1.81, 0.12)^a | Median change from baseline in glycated hemoglobin, Observed ([3]; 10 mg, eGFR 60–90 mL/min/1.73 m^2 (study 10)): −0.40 (−1.70, 0.76) | Median change from baseline in glycated hemoglobin, Observed ([3]; 10 mg, elderly (75–85 years)): −0.65 (−2.44, 0.40) | Median change from baseline in glycated hemoglobin, Observed ([3]; 25 mg, eGFR 30–45 mL/min/1.73 m^2 (study 10)): −0.30 (−1.83, 1.43) | Median change from baseline in glycated hemoglobin, Observed ([3]; 25 mg, eGFR 30–60 mL/min/1.73 m^2 (study 10)): −0.40 (−2.00, 1.25) | Median change from baseline in glycated hemoglobin, Observed ([3]; 25 mg, eGFR 45–60 mL/min/1.73 m^2 (study 10)): −0.40 (−1.97, 0.88) | Median change from baseline in glycated hemoglobin, Observed ([3]; 25 mg, eGFR 60–90 mL/min/1.73 m^2 (study 10)): −0.70 (−1.64, 0.90) | Median change from baseline in glycated hemoglobin, Observed ([3]; 25 mg, elderly (75–85 years)): −0.50 (−2.03, 0.60) | Target of the maximal response for FPG and HbA1c obtained ([4]; once daily dose of approximately 10 mg): 80% | Target of the maximal response for FPG and HbA1c obtained ([4]; once daily dose of approximately 25 mg): 90% | Efficacy (effect on FPG) maintained in renal impairment ([4]; eGFR as low as 30 mL/min/1.73 m^2): nearly half the maximal effect | Once daily dose whose median exposure corresponds to AUC50 ([4]; once daily dose): around 3 mg | Increase in exposure (AUCss) in renal impairment ([5]; patients with (severe) renal impairment): less than twofold increase in exposure; also recorded: increased less than twofold; also recorded: increase in exposure less than twofold | Placebo-corrected reduction in HbA1c ([6]; add-on therapy, 10 mg): −0.4% to −0.7% | Reduction in FPG ([6]; add-on therapy, 10 mg): −0.9 to −1.5 mM | Placebo-corrected reduction in HbA1c ([6]; add-on therapy, 25 mg): −0.5% to −0.7% | Reduction in FPG ([6]; add-on therapy, 25 mg): −1.2 to −1.8 mM | Placebo-corrected reduction in HbA1c ([6]; monotherapy, 10 mg): −0.7% | Reduction in FPG ([6]; monotherapy, 10 mg): -1.7 mM | Placebo-corrected reduction in HbA1c ([6]; monotherapy, 25 mg): −0.9% | Reduction in FPG ([6]; monotherapy, 25 mg): -2.0 mM | Effect on HbA1c as add-on to existing antidiabetic therapy ([6]; patients with T2DM and stage 2 or 3 CKD): significant reductions in HbA1c | Effect on HbA1c ([6]; patients with severe renal impairment (stage 4 CKD)): no reduction in HbA1c was observed
